Test [1] deals with Escherichia coli. The experiment in a line: Antibacterial activity against Escherichia coli BW25113 expressing 2''-O-adenylyltransferase with aadB gene into pGDP4 vector. The format is functional, organism-based. The procedure, abridged: (§1)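 Gentamicin alone was serially diluted to find its MIC (μg/mL). This was done against E. coli BW25113 carrying aadB in pGDP4 and against wild-type BW25113 without the plasmid.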

The subject of test [2] is Escherichia coli. The experiment in a line: Antibacterial activity against wild type Escherichia coli BW25113. In kind it is functional, organism-based. The procedure, abridged:
as §1

In test [3] the test system is Escherichia coli. Description: Antibacterial activity against Escherichia coli BW25113 expressing 2''-O-adenylyltransferase 1a with aadB gene into pGDP4 vector by checkerboard analysis in presence of gentamycin. In kind it is functional. The essentials: (§2)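 Hyper-permeable E. coli BW25113 made gentamicin-resistant by cloning aadB (ANT(2″)-Ia) into pGDP4. Cells were exposed to serial dilutions of gentamicin crossed with serial dilutions of α-hydroxytropolone in checkerboard format. Growth was scored to give the gentamicin MIC at each inhibitor level and the FICI. Cell survival, as fraction of cells remaining, was scored at the inhibitor-alone concentrations.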

Test [4] is described as follows: Inhibition of Escherichia coli BL21 (lambda DE3) 2''-O-adenylyltransferase 1a by EnzChek pyrophosphate assay. The procedure, abridged:
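ANT(2″)-Ia overexpressed in E. coli BL21 (λDE3) and purified. Adenylation of kanamycin B followed by detecting the pyrophosphate by-product in 96-well format. ATP at 25 μM. Duplicate serial dilutions of inhibitor; IC50 taken from the dose curves.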

The nature of test [5]: Binding affinity to Escherichia coli BL21 (lambda DE3) 2''-O-adenylyltransferase 1a by ATP-competitive inhibition assay. The essentials:
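Purified ANT(2″)-Ia expressed in E. coli BL21 (λDE3). Pyrophosphate from kanamycin B adenylation detected by coupled pyrophosphate assay. Ki derived from dose curves with carefully maintained ATP and kanamycin B concentrations. Run only on compounds with IC50 < 200 μM.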

Test [6] relates to Escherichia coli. The experiment in a line: Inhibition of Escherichia coli W677/JR76.2 2''-O-adenylyltransferase 1a using [14C]ATP at 730 uM by liquid scintillation counting analysis.
For test [7], the system named is Escherichia coli. Description: Inhibition of Escherichia coli W677/JR76.2 2''-O-adenylyltransferase 1a using [14C]ATP at 73 uM by liquid scintillation counting analysis.
The test system of test [8] is Escherichia coli. The experiment in a line: Antibacterial activity against Escherichia coli BW25113 expressing 2''-O-adenylyltransferase 1d with aadB gene into pGDP4 vector by checkerboard analysis in presence of gentamycin. The format is functional.
Test [9] relates to Escherichia coli. Description: Antibacterial activity against Escherichia coli BW25113 expressing 2''-O-adenylyltransferase 1a with aadB gene into pGDP4 vector assessed as gentamycin MIC at 12 uM by checkerboard analysis. The format is functional. The essentials:
as §2

Test [10] relates to Escherichia coli. The experiment in a line: Antibacterial activity against Escherichia coli BW25113 expressing 2''-O-adenylyltransferase 1a with aadB gene into pGDP4 vector assessed as cell death at 50 uM. In kind it is functional, organism-based. The procedure, abridged: as §2
Test [11] deals with Escherichia coli. Description: Inhibition of Escherichia coli W677/JR76.2 2''-O-adenylyltransferase 1a using [14C]ATP at 7.3 uM by liquid scintillation counting analysis.
Test [12] has as its system Escherichia coli. The experiment in a line: Inhibition of Escherichia coli W677/JR76.2 2''-O-adenylyltransferase 1a using [14C]ATP at 550 uM by liquid scintillation counting analysis.
Test [13] concerns Escherichia coli. Description: Inhibition of Escherichia coli W677/JR76.2 2''-O-adenylyltransferase 1a using [14C]ATP at 5.5 uM by liquid scintillation counting analysis.
Test [14] concerns Escherichia coli. Description: Inhibition of Escherichia coli W677/JR76.2 2''-O-adenylyltransferase 1a using [14C]ATP at 55 uM by liquid scintillation counting analysis.
Test [15] concerns Escherichia coli. Description: Antibacterial activity against Escherichia coli BW25113 expressing 2''-O-adenylyltransferase 1a with aadB gene into pGDP4 vector assessed as cell remain at 50 uM. In kind it is functional. The procedure, abridged:
as §2

Active and inactive are the calls of the source. The rule behind the calls is not given here.

As a reminder, the MIC is the lowest concentration that inhibits growth of the organism. As to GENTAMICIN, the MIC in the test on Escherichia coli [1] stood at 64 µg/mL; against Escherichia coli [2], 0.25 µg/mL.

As usually defined, the IC50 is the midpoint of a concentration-inhibition curve. In general, Ki refers to the equilibrium dissociation constant of an inhibitor or competing ligand from its target. The low end stands for higher affinity, the high end for lower affinity. `Cc1cc(O)c(=O)c(O)cc1C(=O)C(C)C`: the “fractional inhibitory concentration index (FICI)” value in the test on Escherichia coli [3] is reported as 0.375. The midpoint of inhibition in test [4], the IC50, lay at 73 µM. In test [5], this molecule registered a Ki of 19 µM.

`Cc1cc(O)c(=O)c(O)cc1C(=O)c1ccccc1` returned an IC50 in test [4] of over 200 µM.

Regarding `Cc1cc(O)c(=O)c(O)cc1C(=O)C1CCCCC1`, the 50% inhibitory concentration (IC50) in test [4] was over 200 µM.

`COC(=O)c1c(CCl)cc(O)c(=O)c(O)c1C(=O)OC` gave an IC50 in test [4] of over 200 µM.

Consider `CCOC(=O)c1cc(O)c(=O)c(O)cc1C`, for which, in test [4], the IC50 was over 200 µM.

`Cc1cc(O)c(=O)c(O)cc1-c1ccc(-c2ccccc2)cc1`: the IC50 in [4] is over 200 µM.

As for `Cc1cc(O)c(=O)c(O)cc1C(=O)CC1CCCCC1`, the IC50 in [4] was over 200 µM.

What is called inhibition is the percentage by which the read-out fell short of the control. High values mean strong suppression, low ones little suppression. On to `CC(C)c1ccc(O)c(=O)c(O)c1` [BETA-THUJAPLICINOL], for which the entries for the “fractional inhibitory concentration index (FICI)” value with Escherichia coli [3] and in the test on Escherichia coli [8] were 0.375 and 3, respectively. Also, the inhibition amounted to 100% with Escherichia coli [6], 76% in the test on Escherichia coli [7] and 31% in the test on Escherichia coli [11]. In [4], this molecule registered an IC50 of 6.6 µM. In addition, the Ki in [5] was found to be 6.4 µM. In addition, the MIC in the test with Escherichia coli [9] amounted to 8 µg/mL. For the same molecule, the outcome in the test with Escherichia coli [10] was Active.

In the case of `Cc1cc(O)c(=O)c(O)cc1-c1ccc([N+](=O)[O-])cc1`, the “fractional inhibitory concentration index (FICI)” value with Escherichia coli [3] turned out to be 0.5. In test [4], the IC50 was determined as 20 µM. Further, the affinity in [5], expressed as Ki, was 21.4 µM.

As to `O=c1c(O)ccccc1O`, the inhibition in the test on Escherichia coli [12] was 100%; with Escherichia coli [13], 8%; in the test with Escherichia coli [14], 78%.

For `COc1cc(C)c(C(C)=O)cc(O)c1=O`, in test [4], the IC50 is over 200 µM.

For `Cc1cc(O)c(=O)c(O)cc1-c1ccc(Cl)cc1`, in the test with Escherichia coli [3], the “fractional inhibitory concentration index (FICI)” value turned out to be 2. This molecule also displayed a half-inhibitory concentration (IC50) in [4] of 9.9 µM. Affinity in test [5] was put at a Ki of 6.9 µM.

As for `COc1cc(C)c(-c2ccc([N+](=O)[O-])cc2)cc(O)c1=O`, the IC50 in test [4] is over 200 µM.

For the molecule `CC(=O)c1cc(O)c(=O)c(O)cc1C`, the Activity in the test with Escherichia coli [15] was 80%. The “fractional inhibitory concentration index (FICI)” value with Escherichia coli [3] is recorded as 0.187. In [4], this molecule gave an IC50 of 50 µM. In test [5], this molecule had a Ki of 29 µM. The MIC with Escherichia coli [9] was 32 µg/mL.

In the case of `Cc1cc(O)c(=O)c(O)cc1-c1ccc(Br)cc1`, the “fractional inhibitory concentration index (FICI)” value with Escherichia coli [3] turned out to be 1. Further, in [4], the IC50 was 8 µM. In test [5], this molecule yielded a Ki of 5.7 µM.

Molecule `COCc1cc(O)c(=O)c(O)c(C(=O)OC)c1C(=O)OC` returned an IC50 in [4] of over 200 µM.

In the case of `Cc1cc(O)c(=O)c(O)cc1-c1ccccc1`, the “fractional inhibitory concentration index (FICI)” value in the test on Escherichia coli [3] was determined as 2. This molecule also came in with an IC50 in test [4] of 117 µM. The molecule further showed a Ki in test [5] of 25 µM.

Molecule `Cc1cc(O)c(=O)c(O)cc1-c1ccc(C(F)(F)F)cc1` had a 50% inhibitory concentration (IC50) in [4] of over 200 µM.

Turning to `Cc1cc(O)c(=O)c(O)cc1-c1cccc2ccccc12`, the IC50 in test [4] is over 200 µM.

With `Cc1cc(O)c(=O)c(O)cc1-c1ccc2ccccc2c1`, the IC50 in test [4] is over 200 µM.

`COC(=O)c1c(C)cc(O)c(=O)c(O)c1C(=O)OC`: the IC50 in [4] is over 200 µM.

The values are drawn from ChEMBL document CHEMBL3351496, “Inhibition of the ANT(2")-Ia resistance enzyme and rescue of aminoglycoside antibiotic activity by synthetic α-hydroxytropolones” (Bioorg Med Chem Lett, 2014).
